Results published in ChEMBL document CHEMBL1146216, “Synthesis and biological activity of a gemcitabine phosphoramidate prodrug” (J Med Chem, 2007).

How the values were obtained:
SK-MEL-28 = assay: Growth inhibition of SK-MEL-28 cells; type: functional; conditions: Homo sapiens
CCRF-CEM [1] = assay: Growth inhibition of dCK deficient CEM cells by MTT assay in presence of dipyridamole; conditions: Homo sapiens
MDA-MB-435 = assay: Growth inhibition of MDA-MB-435 cells; type: functional; conditions: Homo sapiens
NCI-H460 [2] = assay: Growth inhibition of H460 cells by SRB assay; type: functional, cell-based; conditions: Homo sapiens
Outline: (§1)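 Cells seeded at 5000/well and exposed to a range of drug concentrations for 72 h at 37 °C, 5% CO2, then read by SRB. A2780 and its dCK-deficient variant AG6000 were grown in DMEM; A549, H292 and H460 in RPMI; both media had 10% FCS and 20 mM HEPES. OD was read at 540 or 492 nm. Relative growth = (ODtreated − ODzero)/(ODcontrol − ODzero) × 100%, with ODzero taken at drug addition.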

CCRF-CEM [3] = assay: Growth inhibition of dCK deficient CEM cells by MTT assay; conditions: Homo sapiens
K562 = assay: Growth inhibition of K562 cells; type: functional; conditions: Homo sapiens
HOP-62 = assay: Growth inhibition in HOP62 cells; type: functional; conditions: Homo sapiens
A498 = assay: Growth inhibition in A498 cells; type: functional; conditions: Homo sapiens
SF-268 = assay: Growth inhibition of SF268 cells; type: functional; conditions: Homo sapiens
SW1573 [4] = assay: Ratio of growth inhibition of SW1573 cells by drug to 2'-2'-difluorodeoxycytidine; type: functional, Homo sapiens
NCI-H23 = assay: Growth inhibition of NCI-H23 cells; type: functional; conditions: Homo sapiens
UO-31 = assay: Growth inhibition of UO31 cells; type: functional; conditions: Homo sapiens
NCI-H322M = assay: Growth inhibition of NCI-H322M cells; type: functional; conditions: Homo sapiens
NCI-H522 = assay: Growth inhibition of NCI-H522 cells; type: functional; conditions: Homo sapiens
[5] = Growth inhibition in HS 578T cells; type: functional; conditions: Homo sapiens
[6] = Growth inhibition of AG6000 cells by SRB assay in presence of dipyridamole; type: functional, cell-based; conditions: Homo sapiens
Outline: (§2)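 SRB growth assay run with the nucleoside transport inhibitor dipyridamole at 1 µM final. Cells were seeded at 5000/well and exposed to a range of drug concentrations for 72 h at 37 °C, 5% CO2. Media: DMEM for A2780 and the dCK-deficient AG6000; RPMI for A549, H292 and H460; each with 10% FCS and 20 mM HEPES. Relative growth was calculated against ODzero and untreated controls.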

CCRF-CEM [7] = assay: Ratio of growth inhibition of CEM cells by drug to 2'-2'-difluorodeoxycytidine; type: functional, Homo sapiens
ACHN = assay: Growth inhibition in ACHN cells; type: functional; conditions: Homo sapiens
SW1573 [8] = assay: Growth inhibition of SW1573 cells by SRB assay; type: functional, cell-based; conditions: Homo sapiens
Outline: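 SW1573 NSCLC cells grown in DMEM with 10% FCS and 20 mM HEPES at 37 °C, 5% CO2. Seeded at 5000 cells/well and exposed to a range of drug concentrations for 72 h, then SRB assay. OD read at 540 or 492 nm. Relative growth = (ODtreated − ODzero)/(ODcontrol − ODzero) × 100%, with ODzero taken at drug addition.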

[9] = Ratio of growth inhibition of H292 cells by drug to 2'-2'-difluorodeoxycytidine; type: functional, Homo sapiens
TK-10 = assay: Growth inhibition of TK10 cells; type: functional; conditions: Homo sapiens
786-0 = assay: Growth inhibition in 786-0 cells; type: functional; conditions: Homo sapiens
NCI-H226 = assay: Growth inhibition of NCI-H226 cells; type: functional; conditions: Homo sapiens
A2780 [10] = assay: Growth inhibition of A2780 cells by SRB assay; type: functional, cell-based; conditions: Homo sapiens; outline: as §1
SK-MEL-5 = assay: Growth inhibition of SK-MEL-5 cells; type: functional; conditions: Homo sapiens
[11] = Growth inhibition of AG6000 cells by SRB assay; type: functional, cell-based; conditions: Homo sapiens; outline: as §1
EKVX = assay: Growth inhibition in EKVX cells; type: functional; conditions: Homo sapiens
NCI-H460 [12] = assay: Growth inhibition of H460 cells by SRB assay in presence of dipyridamole; type: functional, cell-based; conditions: Homo sapiens; outline: as §2
OVCAR-5 = assay: Growth inhibition of OVCAR5 cells; type: functional; conditions: Homo sapiens
CCRF-CEM [13] = assay: Growth inhibition of CEM cells by MTT assay; conditions: Homo sapiens
SF-539 = assay: Growth inhibition of SF539 cells; type: functional; conditions: Homo sapiens
MCF7 = assay: Growth inhibition of MCF7 cells; type: functional; conditions: Homo sapiens
BT-549 = assay: Growth inhibition in BT549 cells; type: functional; conditions: Homo sapiens
DU-145 = assay: Growth inhibition in DU145 cells; type: functional; conditions: Homo sapiens
A2780 [14] = assay: Ratio of growth inhibition of A2780 cells by drug to 2'-2'-difluorodeoxycytidine; type: functional, Homo sapiens
NCI/ADR-RES = assay: Growth inhibition of NCI/ADR-RES cells; type: functional; conditions: Homo sapiens
[15] = Ratio of growth inhibition of AG6000 cells by drug to 2'-2'-difluorodeoxycytidine; type: functional, Homo sapiens
UACC-257 = assay: Growth inhibition of UACC257 cells; type: functional; conditions: Homo sapiens
A2780 [16] = assay: Growth inhibition of A2780 cells by SRB assay in presence of dipyridamole; type: functional, cell-based; conditions: Homo sapiens; outline: as §2
A549 [17] = assay: Ratio of growth inhibition of A549 cells by drug to 2'-2'-difluorodeoxycytidine; type: functional, Homo sapiens
[18] = Growth inhibition of H292 cells by SRB assay; type: functional, cell-based; conditions: Homo sapiens, NCI-H292; outline: as §1
[19] = Growth inhibition of H292 cells by SRB assay in presence of dipyridamole; type: functional, cell-based; conditions: Homo sapiens, NCI-H292; outline: as §2
UACC-62 = assay: Growth inhibition of UACC62 cells; type: functional; conditions: Homo sapiens
HCT-15 = assay: Growth inhibition in HCT15 cells; type: functional; conditions: Homo sapiens
CCRF-CEM [20] = assay: Ratio of growth inhibition of dCK deficient CEM cells by drug to 2'-2'-difluorodeoxycytidine; type: functional, Homo sapiens
CAKI-1 = assay: Growth inhibition in CAKI1 cells; type: functional; conditions: Homo sapiens
HCT-116 = assay: Growth inhibition in HCT116 cells; type: functional; conditions: Homo sapiens
COLO 205 = assay: Growth inhibition in COLO 205 cells; type: functional; conditions: Homo sapiens
SN12C = assay: Growth inhibition of SN12C cells; type: functional; conditions: Homo sapiens
HT-29 = assay: Growth inhibition in HT29 cells; type: functional; conditions: Homo sapiens
SNB-75 = assay: Growth inhibition of SNB75 cells; type: functional; conditions: Homo sapiens
CCRF-CEM [21] = assay: Growth inhibition of CEM cells by MTT assay in presence of dipyridamole; conditions: Homo sapiens
NCI-H460 [22] = assay: Growth inhibition of NCI-H460 cells; type: functional; conditions: Homo sapiens
NCI-H460 [23] = assay: Ratio of growth inhibition of H460 cells by drug to 2'-2'-difluorodeoxycytidine; type: functional, Homo sapiens
LOX IMVI = assay: Growth inhibition of LOX IMVI cells; type: functional; conditions: Homo sapiens
KM12 = assay: Growth inhibition of KM12 cells; type: functional; conditions: Homo sapiens
OVCAR-3 = assay: Growth inhibition of OVCAR-3 cells; type: functional; conditions: Homo sapiens
A549 [24] = assay: Growth inhibition of A549 cells by SRB assay; type: functional, cell-based; conditions: Homo sapiens; outline: as §1
IGROV-1 = assay: Growth inhibition in IGROV1 cells; type: functional; conditions: Homo sapiens
SK-OV-3 = assay: Growth inhibition of SKOV3 cells; type: functional; conditions: Homo sapiens
A549 [25] = assay: Growth inhibition in A549 cells; type: functional; conditions: Homo sapiens
OVCAR-8 = assay: Growth inhibition of OVCAR8 cells; type: functional; conditions: Homo sapiens
U-251 = assay: Growth inhibition of U251 cells; type: functional; conditions: Homo sapiens
MOLT-4 = assay: Growth inhibition of MOLT4 cells; type: functional; conditions: Homo sapiens
PC-3 = assay: Growth inhibition of PC3 cells; type: functional; conditions: Homo sapiens
M14 = assay: Growth inhibition of M14 cells; type: functional; conditions: Homo sapiens
SW1573 [26] = assay: Growth inhibition of SW1573 cells by SRB assay in presence of dipyridamole; type: functional, cell-based; conditions: Homo sapiens
Outline: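 SW1573 cells cultured in DMEM, 10% FCS, 20 mM HEPES, 37 °C, 5% CO2. Plated at 5000 cells/well and given graded drug concentrations with the nucleoside transport inhibitor dipyridamole at 1 µM final, for 72 h. SRB read-out at OD 540 or 492 nm. Growth is expressed relative to time-zero and untreated wells.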

A549 [27] = assay: Growth inhibition of A549 cells by SRB assay in presence of dipyridamole; type: functional, cell-based; conditions: Homo sapiens; outline: as §2
MDA-MB-231 = assay: Growth inhibition of MDA-MB-231 cells; type: functional; conditions: Homo sapiens
SK-MEL-2 = assay: Growth inhibition of SK-MEL-2 cells; type: functional; conditions: Homo sapiens
HOP-92 = assay: Growth inhibition in HOP92 cells; type: functional; conditions: Homo sapiens
SF-295 = assay: Growth inhibition of SF295 cells; type: functional; conditions: Homo sapiens
SW-620 = assay: Growth inhibition of SW620 cells; type: functional; conditions: Homo sapiens
SNB-19 = assay: Growth inhibition of SNB19 cells; type: functional; conditions: Homo sapiens

Work on `CN(CCCCCl)P(=O)(OCc1ccc([N+](=O)[O-])o1)OC[C@H]1O[C@@H](n2ccc(N)nc2=O)C(F)(F)[C@@H]1O` (some centres undefined) yielded a GI50 (SK-MEL-28) of 20000 nM, an IC50 (CCRF-CEM [1]) of 17000 nM and a GI50 (MDA-MB-435) of 470 nM. The IC50 (NCI-H460 [2]) was 77 nM, the IC50 (CCRF-CEM [3]) was 13000 nM and the GI50 (K562) was 13000 nM. It also gave a GI50 (HOP-62) of 500 nM, a GI50 (A498) of 5800 nM and a GI50 (SF-268) of 260 nM. For the same molecule, the “Ratio IC50” value (SW1573 [4]) was 5.8, the GI50 (NCI-H23) was 74 nM and the GI50 (UO-31) was 400 nM. For the same molecule, the GI50 (NCI-H322M) was 3500 nM, the GI50 (NCI-H522) was 15000 nM and the GI50 [5] was 46000 nM. The IC50 [6] was 6000 nM, the “Ratio IC50” value (CCRF-CEM [7]) was 15 and the GI50 (ACHN) was 38 nM. For the same molecule, the IC50 (SW1573 [8]) was 92 nM, the “Ratio IC50” value [9] was 2.8 and the GI50 (TK-10) was 1500 nM. It also gave a GI50 (786-0) of 62 nM, a GI50 (NCI-H226) of 16000 nM and an IC50 (A2780 [10]) of 8 nM. For the same molecule, the GI50 (SK-MEL-5) was 3200 nM, the IC50 [11] was 5000 nM and the GI50 (EKVX) was 2500 nM. For the same molecule, the IC50 (NCI-H460 [12]) was > 500 nM, the GI50 (OVCAR-5) was 1900 nM and the IC50 (CCRF-CEM [13]) was 2000 nM. It also gave a GI50 (SF-539) of 42 nM, a GI50 (MCF7) of 450 nM and a GI50 (BT-549) of 1600 nM. The GI50 (DU-145) was 190 nM, the “Ratio IC50” value (A2780 [14]) was 5.3 and the GI50 (NCI/ADR-RES) was 230 nM. The “Ratio IC50” value [15] was 0.25, the GI50 (UACC-257) was 17000 nM and the IC50 (A2780 [16]) was 400 nM. For the same molecule, the “Ratio IC50” value (A549 [17]) was 5.6, the IC50 [18] was 37 nM and the IC50 [19] was 330 nM. The GI50 (UACC-62) was 1100 nM, the GI50 (HCT-15) was 54000 nM and the “Ratio IC50” value (CCRF-CEM [20]) was 0.26. It also gave a GI50 (CAKI-1) of 220 nM, a GI50 (HCT-116) of 1100 nM and a GI50 (COLO 205) of 7500 nM. It also gave a GI50 (SN12C) of 490 nM, a GI50 (HT-29) of 30000 nM and a GI50 (SNB-75) of 13000 nM. For the same molecule, the IC50 (CCRF-CEM [21]) was 4000 nM, the GI50 (NCI-H460 [22]) was 300 nM and the “Ratio IC50” value (NCI-H460 [23]) was 7.7. It also gave a GI50 (LOX IMVI) of 760 nM, a GI50 (KM12) of 15000 nM and a GI50 (OVCAR-3) of 3200 nM. For the same molecule, the IC50 (A549 [24]) was 79 nM, the GI50 (IGROV-1) was 14000 nM and the GI50 (SK-OV-3) was 2200 nM. The GI50 (A549 [25]) was 730 nM, the GI50 (OVCAR-8) was 110 nM and the GI50 (U-251) was 780 nM. For the same molecule, the GI50 (MOLT-4) was 770 nM, the GI50 (PC-3) was 1800 nM and the GI50 (M14) was 54 nM. The IC50 (SW1573 [26]) was > 500 nM, the IC50 (A549 [27]) was > 500 nM and the GI50 (MDA-MB-231) was 25000 nM. It also gave a GI50 (SK-MEL-2) of 80000 nM, a GI50 (HOP-92) of 150 nM and a GI50 (SF-295) of 880 nM. It also gave a GI50 (SW-620) of 38000 nM and a GI50 (SNB-19) of 260 nM.
